The values below come from PubChem BioAssay AID623968 (The Scripps Research Institute Molecular Screening Center, 2012).

The test system of this experiment is Huh 7.5 HCV Rluc replicon, HCV RNA qRT-PCR, 72 h. The experiment is described as follows: effect on HCV RNA in replicon cells – RT-PCR, Huh 7.5 Rluc replicon cells, orthogonal assay for HCV NS3 helicase inhibitor project, late-stage follow-up (AID 623968). In short, it runs like this: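 Assay system: Huh 7.5 human hepatoma cells carrying HCV Rluc replicon / Times: 72 h treatment at 37 °C / Technique: TaqMan qRT-PCR targeting HCV 5'UTR / Evaluation: IC50 from fitted curve of rRNA-normalized HCV RNA versus DMSO / Benchmarks: DMSO vehicle-treated cells as reference sample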

Calls of active or inactive are those of the source.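 The calls were made as follows: active = compounds cutting HCV replicon RNA in liver cells with IC50 no higher than 50000 nM; inactive = the rest.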

For `Cc1ccc2nc(-c3ccc4nc(-c5ccc(NC(=O)c6cc(C(F)(F)F)cc(C(F)(F)F)c6)cc5)sc4c3)sc2c1S(=O)(=O)O`, the IC50 (usually the point on the concentration scale where inhibition reaches its midpoint) was 5 µM.
On to `Cc1ccc2nc(-c3ccc4nc(-c5ccc(NC(=O)c6cccc(Cl)c6)cc5)sc4c3)sc2c1S(=O)(=O)O`, for which the IC50 was > 25 µM (inactive).
